According to ChEMBL document CHEMBL1955799, “Cyclic dipeptides exhibit potency for scavenging radicals” (Bioorg Med Chem, 2012):

Assays:
Type in all cases: functional
[1] = Antioxidant activity assessed as superoxide radical scavenging activity at 2.5 mM by electron spin resonance method
In short: (§1)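 ESR spectrometry of radical signal, same settings for hydroxyl and superoxide radicals: magnetic field 335.7 ± 5 mT, power 4 mW at 9.414 GHz, modulation 100 kHz 1 × 0.079 mT, response 0.1 s, amplitude 160, sweep time 2 min, 25 °C. Activity is expressed as % inhibition of the radical signal.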

[2] = Antioxidant activity assessed as hydroxyl radical scavenging activity by electron spin resonance method; in short: as §1
[3] = Antioxidant activity assessed as hydroxyl radical scavenging activity at 2.5 mM by electron spin resonance method; in short: as §1
[4] = Antioxidant activity assessed as superoxide radical scavenging activity by electron spin resonance method; in short: as §1

Molecule | inhibition [1] [%] | IC50 [2] [µM] | inhibition [3] [%] | IC50 [4] [µM]
CC(C)C[C@@H]1NC(=O)[C@H](CCC(=O)O)NC1=O | 0 | 80 | 97.8 | 
CSCC[C@@H]1NC(=O)[C@H](CC(C)C)NC1=O | 0 | 800 | 79 | 
CC(C)C[C@@H]1NC(=O)[C@@H]2CCCN2C1=O | 0 | 1100 | 86.2 | 
CC(C)C[C@@H]1NC(=O)[C@H](CCCCN)NC1=O | 0 | 160 | 96 | 
CC(C)C[C@@H]1NC(=O)[C@H](CO)NC1=O | 0 | 1000 | 95.2 | 
CC(C)C[C@@H]1NC(=O)[C@H]([C@@H](C)O)NC1=O | 0 |  | 0 | 
CC(C)C[C@@H]1NC(=O)[C@H](CC(=O)O)NC1=O | 0 | 4 | 95 | 
CC(C)C[C@@H]1NC(=O)[C@H](CCC(N)=O)NC1=O | 0 |  | 19 | 
CC(C)C[C@@H]1NC(=O)[C@H](CC(C)C)NC1=O | 0 |  | 26 | 
CC(C)C[C@@H]1NC(=O)[C@H](CC(N)=O)NC1=O | 0 | 170 | 96 | 
CC(C)C[C@@H]1NC(=O)[C@H](Cc2cnc[nH]2)NC1=O | 0 | 850 | 83.9 | 
CC(C)C[C@@H]1NC(=O)[C@H](C(C)C)NC1=O | 0 |  | 12.3 | 
CC(C)C[C@@H]1NC(=O)[C@H](Cc2ccccc2)NC1=O | 0 |  | 23.5 | 
CC(C)C[C@@H]1NC(=O)[C@H](C)NC1=O | 0 |  |  | 
CC(C)C[C@@H]1NC(=O)CNC1=O | 0 |  | 0 | 
CC(C)C[C@@H]1NC(=O)[C@H](Cc2c[nH]c3ccccc23)NC1=O | 0 | 1800 | 66 | 
VITAMIN E | 32.3 |  | 37.7 | 
CC(C)C[C@@H]1NC(=O)[C@H](CS)NC1=O | 83.3 | 100 | 88.9 | 880
